Reference: ChEMBL document CHEMBL1123591, “Synthetic analogues of tetrahydrobiopterin with cofactor activity for aromatic amino acid hydroxylases” (1987)
Where “and” joins values, the source holds several entries; their conditions need not be identical. Equal entries are not always repeated.

Key:
[1] = substrate: CC(C)(C)OCC1CNc2nc(N)nc(O)c2N1; assay: (§1) Tyrosine hydroxylase (isolated from bovine adrenal medulla) cofactor activity
Procedure, shortened: (§2)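 Tyrosine hydroxylase was purified from bovine adrenal medulla by partial trypsin digestion, giving a model of the high-affinity form, then ammonium sulfate fractionation. Activity was measured as release of ³H₂O from L-(3,5-³H)tyrosine, with velocities expressed relative to tetrahydrobiopterin.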

[2] = substrate: CC(C)COCC1CNc2nc(N)nc(O)c2N1; assay: as §1; procedure, shortened: as §2
[3] = substrate: CC(C)OCC1CNc2nc(N)nc(O)c2N1; assay: as §1; procedure, shortened: as §2
[4] = substrate: CC1(C)CNc2nc(N)nc(O)c2N1; assay: as §1; procedure, shortened: as §2
[5] = substrate: CC1CNc2nc(N)[nH]c(=O)c2N1; assay: as §1; procedure, shortened: as §2
[6] = substrate: CCCCCCCCOCC1CNc2nc(N)nc(O)c2N1; assay: as §1; procedure, shortened: as §2
[7] = substrate: CCCCCOCC1CNc2nc(N)nc(O)c2N1; assay: as §1; procedure, shortened: as §2
[8] = substrate: CCCOCC1CNc2nc(N)nc(O)c2N1; assay: as §1; procedure, shortened: as §2
[9] = substrate: CCOCC1CNc2nc(N)nc(O)c2N1; assay: as §1; procedure, shortened: as §2
[10] = substrate: COCC1CNc2nc(N)nc(O)c2N1; assay: as §1; procedure, shortened: as §2
[11] = substrate: COCCOCC1CNc2nc(N)nc(O)c2N1; assay: as §1; procedure, shortened: as §2
[12] = biological target: Tyrosine hydroxylase (Bos taurus); assay: Tested in isolated enzyme assay for its cofactor activity against tyrosine hydroxylase (isolated from bovine adrenal medulla) expressed as Michaelis-Menten constant
[13] = substrate: CC(C)OCC1CNc2nc(N)nc(O)c2N1; assay: (§3) Tested in isolated enzyme assay for its cofactor activity against phenylalanine hydroxylase (isolated from rat liver) expressed as Michaelis-Menten constant
Procedure, shortened: (§4)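 Phenylalanine hydroxylase was isolated from rat liver and purified on phenyl-Sepharose. Tyrosine formed was quantified by liquid chromatography with fluorescence detection, and velocities were expressed relative to tetrahydrobiopterin.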

[14] = substrate: CC(O)C(O)C1CNc2nc(N)nc(O)c2N1; assay: as §3; procedure, shortened: as §4
[15] = substrate: CC1(C)CNc2nc(N)nc(O)c2N1; assay: as §3; procedure, shortened: as §4
[16] = substrate: CC1CNc2nc(N)[nH]c(=O)c2N1; assay: as §3; procedure, shortened: as §4
[17] = substrate: CCCCCCCCOCC1CNc2nc(N)nc(O)c2N1; assay: as §3; procedure, shortened: as §4
[18] = substrate: CCCCOCC1CNc2nc(N)nc(O)c2N1; assay: as §3; procedure, shortened: as §4
[19] = substrate: CCCOCC1CNc2nc(N)nc(O)c2N1; assay: as §3; procedure, shortened: as §4
[20] = substrate: CCOCC1CNc2nc(N)nc(O)c2N1; assay: as §3; procedure, shortened: as §4
[21] = substrate: COCC1CNc2nc(N)nc(O)c2N1; assay: as §3; procedure, shortened: as §4
[22] = substrate: COCCOCC1CNc2nc(N)nc(O)c2N1; assay: as §3; procedure, shortened: as §4
[23] = compound: CC1CNc2nc(N)[nH]c(=O)c2N1; assay: Tested in isolated enzyme assay for its cofactor activity against tryptophan hydroxylase (isolated from rat brain stem) expressed as Michaelis-Menten constant (calculated in the presence of platinum catalyst)
[24] = substrate: CC(C)OCC1CNc2nc(N)nc(O)c2N1; assay: (§5) Tested in isolated enzyme assay for its cofactor activity against tryptophan hydroxylase (isolated from rat brain stem) expressed as Michaelis-Menten constant
Procedure, shortened: (§6)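 The tryptophan hydroxylase source was a desalted 40000g supernatant of rat brain stem, with velocities expressed relative to tetrahydrobiopterin.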

[25] = substrate: CC(O)C(O)C1CNc2nc(N)nc(O)c2N1; assay: as §5; procedure, shortened: as §6
[26] = substrate: CCCCCCCCOCC1CNc2nc(N)nc(O)c2N1; assay: as §5; procedure, shortened: as §6
[27] = substrate: CCCCOCC1CNc2nc(N)nc(O)c2N1; assay: as §5; procedure, shortened: as §6
[28] = substrate: CCCOCC1CNc2nc(N)nc(O)c2N1; assay: as §5; procedure, shortened: as §6
[29] = substrate: CCOCC1CNc2nc(N)nc(O)c2N1; assay: as §5; procedure, shortened: as §6
[30] = substrate: COCC1CNc2nc(N)nc(O)c2N1; assay: as §5; procedure, shortened: as §6

B1: Tyrosine 3-monooxygenase (Bos taurus), P17289 (protein)
chain: MPTPNAASPQAKGFRRAVSELDAKQAEAIMSPRFVGRRQSLIQDARKEREKAEAAASSSESAEAAAWLERDGEAVLTLLFALPPTRPPALTRAIKVFETFEAHLHHLETRPAQPLRAGSPPLECFVRCEVPGPVVPALLSALRRVAEDVRAAGESKVLWFPRKVSELDKCHHLVTKFDPDLDLDHPGFSDQAYRQRRKLIAEIAFQYKQGDPIPHVEYTAEETATWKEVYSTLRGLYPTHACREHLEAFELLERFCGYREDRIPQLEDVSRFLKERTGFQLRPAAGLLSARDFLASLAFRVFQCTQYIRHASSPMHSPEPECCHELLGHVPMLADRTFAQFSQDIGLASLGVSDEEIEKLSTLYWFTVEFGLCKQNGEVKAYGAGLLSSYGELLHSLSEEPEIRAFDPDAAAVQPYQDQTYQPVYFVSESFSDAKDKLRSYASRIQRPFSVKFDPYTLAIDVLDSPHAIRHALDGVQDEMQALAHALNAIS
Km [1]: 120 µM | Km [2]: 80 µM | Km [3]: 45 µM and 55 µM | Km [4]: 77 µM and 105 µM | Km [5]: 133 µM and 51 µM | Km [6]: 44 µM | Km [7]: 65 µM | Km [8]: 28 µM and 22 µM | Km [9]: 52 µM and 23 µM | Km [10]: 84 µM | Km [11]: 200 µM | Km [12]: 22 µM

B2: Phenylalanine-4-hydroxylase (Rattus norvegicus), P04176 (protein)
chain: MAAVVLENGVLSRKLSDFGQETSYIEDNSNQNGAISLIFSLKEEVGALAKVLRLFEENDINLTHIESRPSRLNKDEYEFFTYLDKRTKPVLGSIIKSLRNDIGATVHELSRDKEKNTVPWFPRTIQELDRFANQILSYGAELDADHPGFKDPVYRARRKQFADIAYNYRHGQPIPRVEYTEEEKQTWGTVFRTLKALYKTHACYEHNHIFPLLEKYCGFREDNIPQLEDVSQFLQTCTGFRLRPVAGLLSSRDFLGGLAFRVFHCTQYIRHGSKPMYTPEPDICHELLGHVPLFSDRSFAQFSQEIGLASLGAPDEYIEKLATIYWFTVEFGLCKEGDSIKAYGAGLLSSFGELQYCLSDKPKLLPLELEKTACQEYSVTEFQPLYYVAESFSDAKEKVRTFAATIPRPFSVRYDPYTQRVEVLDNTQQLKILADSINSEVGILCNALQKIKS
Km [13]: 9 µM | Km [14]: 5.5 µM | Km [15]: 29 µM | Km [16]: 21 µM | Km [17]: 1 µM | Km [18]: 21 µM | Km [19]: 16 µM | Km [20]: 21 µM | Km [21]: 17 µM | Km [22]: 65 µM

B3: Tryptophan 5-hydroxylase 1 (Rattus norvegicus), P09810 (protein)
chain: MIEDNKENKDHSSERGRVTLIFSLKNEVGGLIKALKIFQENHVNLLHIESRKSKRRNSEFEIFVDCDINREQLNDIFPLLKSHTTVLSVDSPDQLPEKEDVMETVPWFPKKISDLDFCANRVLLYGSELDADHPGFKDNVYRRRRKYFAELAMNYKHGDPIPKIEFTEEEIKTWGTIFRELNKLYPTHACREYLRNLPLLSKYCGYREDNVPQLEDVSNFLKERTGFSIRPVAGYLSPRDFLSGLAFRVFHCTQYVRHSSDPLYTPEPDTCHELLGHVPLLAEPSFAQFSQEIGLASLGASEETVQKLATCYFFTVEFGLCKQDGQLRVFGAGLLSSISELRHALSGHAKVKPFDPKVACKQECLITSFQDVYFVSESFEDAKEKMREFAKTVKRPFGVKYNPYTQSIQVLRDSKSITSAMNELRHDLDVVNDALARVSRWPSV
Km [23]: 355 µM | Km [24]: 129 µM | Km [25]: 49 µM | Km [26]: 11 µM | Km [27]: 84 µM | Km [28]: 92 µM | Km [29]: 44 µM | Km [30]: 33 µM
